According to ChEMBL document CHEMBL4020838, “The Discovery of ( S)-1-(6-(3-((4-(1-(Cyclopropanecarbonyl)piperidin-4-yl)-2-methylphenyl)amino)-2,3-dihydro-1 H-inden-4-yl)pyridin-2-yl)-5-methyl-1 H-pyrazole-4-carboxylic Acid, a Soluble Guanylate Cyclase Activator Specifically Designed for Topical Ocular Delivery as a Therapy for Glaucoma” (J Med Chem, 2018):
The source made the active and inactive calls. No cut-off for these calls is given here.

Experiments:
[1] = Activation of HUVEC-derived soluble guanylate cyclase expressed in CHOK1 cells assessed as increase in cGMP production after 1 hr by HTRF assay; format: cell-based
In short: (§1)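 High-throughput assay in Chinese hamster ovary cells expressing sGC. cGMP was measured across a dose range. EC50 and Emax (maximal cGMP produced) were taken from the dose-response curve.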

Homo sapiens [2] = species: Homo sapiens; experiment: Activation of HUVEC-derived soluble guanylate cyclase expressed in CHOK1 cells assessed as increase in cGMP production after 1 hr by HTRF assay relative to 1-{6-[5-chloro-2-({4-[trans-4-(trifluoromethyl)cyclohexyl]-benzyl}oxy)phenyl)pyridin-2-yl)-5-(trifluoromethyl)-1H-pyrazole-4-carboxylic acid; format: cell-based; in short: as §1
[3] = Activation of soluble guanylate cyclase in human GTM3 cells assessed as increase in cGMP production after 30 mins by fluorescence assay; format: cell-based
In short: (§2)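 Immortalized glaucomatous trabecular meshwork (GTM-3) cells expressing endogenous levels of sGC were used. cGMP was read across a dose range. EC50 and Emax were derived from the dose-response curve.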

Homo sapiens [4] = species: Homo sapiens; experiment: Activation of soluble guanylate cyclase in human GTM3 cells assessed as increase in cGMP production after 30 mins by fluorescence assay relative to 1-{6-[5-chloro-2-({4-[trans-4-(trifluoromethyl)cyclohexyl]-benzyl}oxy)phenyl)pyridin-2-yl)-5-(trifluoromethyl)-1H-pyrazole-4-carboxylic acid; format: cell-based; in short: as §2
Oryctolagus cuniculus [5] = experiment: Toxicity in New Zealand albino rabbit assessed as excessive blinking at 30 ug administered as single topical dose measured up to 24 hrs post dose; details: in vivo, topical_or_ocular
Oryctolagus cuniculus [6] = experiment: Toxicity in New Zealand albino rabbit assessed as conjunctival hyperemia at 30 ug administered as single topical dose measured up to 24 hrs post dose; details: in vivo, topical_or_ocular
Oryctolagus cuniculus [7] = experiment: Toxicity in New Zealand albino rabbit eye up to 300 ug administered as single topical dose measured up to 24 hrs post dose; details: in vivo, topical_or_ocular
Cynomolgus monkey [8] = experiment: Toxicity in laser-induced ocular hypertensive cynomolgus monkey eye at 30 ug administered as single topical dose; set-up: species or system Macaca fascicularis; details: in vivo, topical_or_ocular
[9] = Dissociation constant, pKa of the compound; format: physicochemical
Cynomolgus monkey [10] = experiment: Reduction of intraocular pressure in laser-induced ocular hypertensive cynomolgus monkey at 30 ug administered as single topical dose measured after 6 to 24 hrs; format: functional; details: Macaca fascicularis

Row | SMILES | EC50 ([1]; CHO-K1, 1 h) | Emax (Homo sapiens [2]) | EC50 ([3]; Homo sapiens, GTM3, 0.5 h) | Emax (Homo sapiens [4]) | EC50 [1] | other results
1 | Cc1cc(C2CCN(C(=O)C3CC3)CC2)ccc1OCc1ccsc1-c1cccc(-n2ncc(C(=O)O)c2C(F)(F)F)n1 | 4.5 nM | 102% | – | – | – | –
2 | Cc1cc(C2CCN(C(=O)C3CC3)CC2)ccc1OCc1c(C)csc1-c1cccc(-n2ncc(C(=O)O)c2C(F)(F)F)n1 | < 0.5 nM | 100% | 40 nM | 100% | – | –
3 | Cc1cc(C2CCN(CC3CC3)CC2)ccc1OCc1ccsc1-c1cccc(-n2ncc(C(=O)O)c2C(F)(F)F)n1 | 430 nM | 88% | – | – | – | –
4 | CCc1cc(COc2ccc(C3CCN(C(=O)C4CC4)CC3)cc2C)c(-c2cccc(-n3ncc(C(=O)O)c3C(F)(F)F)n2)s1 | 2 nM | 103% | 180 nM | 68% | – | –
5 | Cc1cc(C2CCN(C(=O)C3CC3)CC2)ccc1OCC1=C(c2cccc(-n3ncc(C(=O)O)c3C(F)(F)F)n2)CCCC1 | 0.35 nM | 101% | 85 nM | 110% | – | –
6 | CCC(=O)N1CCC(c2ccc(OCc3ccsc3-c3cccc(-n4ncc(C(=O)O)c4C(F)(F)F)n3)cc2)CC1 | 25 nM | 101% | – | – | – | –
7 | O=C(Nc1ccc(S(=O)(=O)N2CCOCC2)cc1)c1cc(Cl)ccc1NS(=O)(=O)c1ccc(Cl)s1 | 870 nM | 95% | – | – | – | –
8 | CCc1csc(-c2cccc(-n3ncc(C(=O)O)c3C(F)(F)F)n2)c1COc1ccc(C2CCN(C(=O)C3CC3)CC2)cc1C | 6 nM | 105% | 160 nM | 70% | – | –
9 | CCc1cc(OCC2=C(c3cccc(-n4ncc(C(=O)O)c4C(F)(F)F)n3)CCCC2(C)C)ccc1C1CCN(C(=O)C2CC2)CC1 | 1 nM | 99% | 140 nM | 71% | – | –
10 | Cc1cc(C2CCNCC2)ccc1OCc1ccsc1-c1cccc(-n2ncc(C(=O)O)c2C(F)(F)F)n1 | 4200 nM | 73% | – | – | – | –
11 | Cc1cc(COc2ccc(C3CCN(C(=O)C4CC4)CC3)cc2C)c(-c2cccc(-n3ncc(C(=O)O)c3C(F)(F)F)n2)s1 | < 0.1 nM | 101% | 53 nM | 100% | – | –
12 | Cc1c(C(=O)O)cnn1-c1nc(-c2cccc(C(F)(F)F)c2)cs1 | 162 nM | 105% | – | – | – | –
13 | Cc1cc(C2CCN(C(=O)C3CC3)CC2)ccc1OCc1cc(Cl)sc1-c1cccc(-n2ncc(C(=O)O)c2C(F)(F)F)n1 | 0.15 nM | 99% | 520 nM | 97% | – | –
14 | Cc1cc(C2CCN(C(=O)C3CC3)CC2)ccc1OCC1=C(c2cccc(-n3ncc(C(=O)O)c3C(F)(F)F)n2)CCC1 | 2.5 nM | 101% | – | – | – | –
15 | Cc1cc(C2CCN(C(=O)C3CC3)CC2)ccc1OC1CCc2cccc(-c3cccc(-n4ncc(C(=O)O)c4C(F)(F)F)n3)c21 (single isomer, unassigned; (+)) [listing 1 of 2 here] | – | – | 10 nM | – | 1 nM | –
16 | CCc1cc(OCC2=C(c3cccc(-n4ncc(C(=O)O)c4C(F)(F)F)n3)CCCC2C)ccc1C1CCN(C(=O)C2CC2)CC1 (single isomer, unassigned; (+)) [listing 1 of 2 here] | – | – | – | – | 1 nM | EC50 [3]: 6 nM; Activity (Oryctolagus cuniculus [5]): Toxic; Activity (Oryctolagus cuniculus [6]): Toxic
17 | CCc1cc(OCC2=C(c3cccc(-n4ncc(C(=O)O)c4C)n3)CCCC2C)ccc1C1CCN(C(=O)C2CC2)CC1 (single isomer, unassigned; (+)) [listing 1 of 2 here] | – | – | 9 nM | – | < 0.5 nM | Activity (Oryctolagus cuniculus [7]): Non-Toxic; Activity (Cynomolgus monkey [8]): Non-Toxic
18 | Cc1cc(C2CCN(C(=O)C3CC3)CC2)ccc1NC1CCc2cccc(-c3cccc(-n4ncc(C(=O)O)c4C(F)(F)F)n3)c21 (single isomer, unassigned; (+)) [listing 1 of 2 here] | – | – | – | – | < 0.5 nM | EC50 [3]: 3 nM; Activity (Oryctolagus cuniculus [5]): Toxic; Activity (Oryctolagus cuniculus [6]): Toxic
19 | Cc1cc2c(c(-c3cccc(-n4ncc(C(=O)O)c4C(F)(F)F)n3)c1)C(Nc1ccc(C3CCN(C(=O)C4CC4)CC3)cc1C)CC2 (single isomer, unassigned; (+)) [listing 1 of 2 here] | – | – | 55 nM | – | 1 nM | pKa [9]: 3.1
20 | Cc1cc(C2CCN(C(=O)C3CC3)CC2)ccc1OC1CCc2cccc(-c3cccc(-n4cc(C(=O)O)cn4)n3)c21 (single isomer, unassigned; (+)) | 2.5 nM | 103% | 320 nM | 70% | – | –

Row | SMILES | EC50 ([1]; CHO-K1, 1 h) | Emax (Homo sapiens [2]) | EC50 ([3]; Homo sapiens, GTM3, 0.5 h) | Emax (Homo sapiens [4]) | EC50 [1] | other results
21 | CCc1cc(OCC2=C(c3cccc(-n4ncc(C(=O)O)c4C(F)(F)F)n3)CCCC2C)ccc1C1CCN(C(=O)C2CC2)CC1 (single isomer, unassigned; (+)) [listing 2 of 2 here] | – | 102% | – | 85% | – | –
22 | CCc1cc(OCC2=C(c3cccc(-n4ncc(C(=O)O)c4C)n3)CCCC2C)ccc1C1CCN(C(=O)C2CC2)CC1 (single isomer, unassigned; (+)) [listing 2 of 2 here] | – | 101% | – | 120% | – | Activity (Cynomolgus monkey [10]): Active
23 | Cc1cc(C2CCN(C(=O)C3CC3)CC2)ccc1NC1CCc2cccc(-c3cccc(-n4ncc(C(=O)O)c4C(F)(F)F)n3)c21 (single isomer, unassigned; (+)) [listing 2 of 2 here] | – | 100% | – | 89% | – | –
24 | Cc1cc(C2CCN(C(=O)C3CC3)CC2)ccc1OC1CCc2cccc(-c3cccc(-n4ncc(C(=O)O)c4C(F)(F)F)n3)c21 (single isomer, unassigned; (+)) [listing 2 of 2 here] | – | 102% | – | 100% | – | –
25 | Cc1cc2c(c(-c3cccc(-n4ncc(C(=O)O)c4C(F)(F)F)n3)c1)C(Nc1ccc(C3CCN(C(=O)C4CC4)CC3)cc1C)CC2 (single isomer, unassigned; (+)) [listing 2 of 2 here] | – | 101% | – | 85% | – | –
26 | Cc1cc(C2CCN(C(=O)C3CC3)CC2)ccc1OC1CCc2cccc(-c3cccc(-n4ncc(C(=O)O)c4C(F)(F)F)n3)c21 (single isomer, unassigned; (-)) [listing 1 of 2 here] | – | – | – | – | 7 nM | –
27 | Cc1cc(C2CCN(C(=O)C3CC3)CC2)ccc1NC1CCc2cccc(-c3cccc(-n4ncc(C(=O)O)c4C(F)(F)F)n3)c21 (single isomer, unassigned; (-)) [listing 1 of 2 here] | – | – | – | – | 37 nM | EC50 [3]: 1200 nM
28 | Cc1cc2c(c(-c3cccc(-n4ncc(C(=O)O)c4C(F)(F)F)n3)c1)C(Nc1ccc(C3CCN(C(=O)C4CC4)CC3)cc1C)CC2 (single isomer, unassigned; (-)) [listing 1 of 2 here] | – | – | – | – | 24 nM | –
29 | Cc1cc(C2CCN(C(=O)C3CC3)CC2)ccc1NC1CCc2cccc(-c3cccc(-n4ncc(C(=O)O)c4C(F)(F)F)n3)c21 (single isomer, unassigned; (-)) [listing 2 of 2 here] | – | 101% | – | 97% | – | –
30 | Cc1cc(C2CCN(C(=O)C3CC3)CC2)ccc1OC1CCc2cccc(-c3cccc(-n4ncc(C(=O)O)c4C(F)(F)F)n3)c21 (single isomer, unassigned; (-)) [listing 2 of 2 here] | – | 100% | – | – | – | –
31 | Cc1cc2c(c(-c3cccc(-n4ncc(C(=O)O)c4C(F)(F)F)n3)c1)C(Nc1ccc(C3CCN(C(=O)C4CC4)CC3)cc1C)CC2 (single isomer, unassigned; (-)) [listing 2 of 2 here] | – | 99% | – | – | – | –
32 | Cc1cc(C2CCN(C(=O)C3CC3)CC2)ccc1NC1CCc2cccc(-c3cccc(-n4ncc(C(=O)O)c4C)n3)c21 (stereo in doubt; (+)-23) [listing 1 of 2 here] | – | – | – | – | < 0.5 nM | Activity (Oryctolagus cuniculus [7]): Non-Toxic; EC50 [3]: 5 nM; pKa [9]: 4.3; Activity (Cynomolgus monkey [8]): Non-Toxic
33 | Cc1cc(C2CCN(C(=O)C3CC3)CC2)ccc1NC1CCc2cccc(-c3cccc(-n4ncc(C(=O)O)c4C)n3)c21 (stereo in doubt; (+)-23) [listing 2 of 2 here] | – | 104% | – | 106% | – | Activity (Cynomolgus monkey [10]): Active
34 | CCc1cc(OCC2=C(c3cccc(-n4ncc(C(=O)O)c4C(F)(F)F)n3)CCCC2C)ccc1C1CCN(C(=O)C2CC2)CC1 (stereo in doubt; (-)-17) [listing 1 of 2 here] | – | – | – | – | 9 nM | EC50 [3]: 170 nM
35 | CCc1cc(OCC2=C(c3cccc(-n4ncc(C(=O)O)c4C(F)(F)F)n3)CCCC2C)ccc1C1CCN(C(=O)C2CC2)CC1 (stereo in doubt; (-)-17) [listing 2 of 2 here] | – | 100% | – | 63% | – | –
36 | Cc1cc(C2CCN(C(=O)C3CC3)CC2)ccc1NC1CCc2cccc(-c3cccc(-n4ncc(C(=O)O)c4C)n3)c21 (stereo in doubt; (-)-23) [listing 1 of 2 here] | – | – | – | – | 17 nM | EC50 [3]: 490 nM
37 | Cc1cc(C2CCN(C(=O)C3CC3)CC2)ccc1NC1CCc2cccc(-c3cccc(-n4ncc(C(=O)O)c4C)n3)c21 (stereo in doubt; (-)-23) [listing 2 of 2 here] | – | 102% | – | 82% | – | –
38 | CCc1cc(OCC2=C(c3cccc(-n4ncc(C(=O)O)c4C)n3)CCCC2C)ccc1C1CCN(C(=O)C2CC2)CC1 (stereo in doubt; (-)-24) [listing 1 of 2 here] | – | – | – | – | 3 nM | –
39 | CCc1cc(OCC2=C(c3cccc(-n4ncc(C(=O)O)c4C)n3)CCCC2C)ccc1C1CCN(C(=O)C2CC2)CC1 (stereo in doubt; (-)-24) [listing 2 of 2 here] | – | 101% | – | – | – | –
40 | O=C(O)CCCCN(CCc1ccccc1OCc1ccc(CCc2ccccc2)cc1)Cc1ccc(C(=O)O)cc1 [CINACIGUAT] | 1 nM | 93% | 4 nM | 15% | – | –
